An excerpt weighted towards active compounds, which were near 11% of everything screened.
WT yeast gro inh: growth inhibition of WT strain, primary screen, mitochondrial fusion inhibitor project, WT and mutant strains, chemical genetic; AID 1362, 2008; actives 2.1% (n = 190,000); mitochondrial fusion phenotypic screen; inhibition, % at 10 µM; in the data active = inhibition above about 58%; tested in S. cerevisiae
Lmaj promast: Leishmania major promastigote growth inhibition, primary screen; Leishmania major promastigotes, resazurin fluorescence viability; actives 9% (n = 200,000); AID 1063, 2008; inhibition, % at 10 µM;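 also: promastigotes grown with compound for 44 hours at 28 °C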
Diaphorase act: compounds boosting diaphorase resazurin reduction – biochemical, uHTS, resorufin fluorescence, counter-screen for diaphorase-coupled primary assays, primary screen; Diaphorase/resazurin coupled assay, 16 min; hits give high values; 1 = vehicle wells, 0 = NADH-free wells; activation factor at 20 µM; actives 0.005% (n = 190,000);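 active = diaphorase activity raised at least twofold by the compound at 20 µM; inactive = activation factor below 2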
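Assay system: bacterial diaphorase enzyme (C. kluyveri) / Input: enzyme 0.07 U/mL final / Medium: 50 mM HEPES pH 7.4 with 4.542 mM MgCl2, 0.005% Tween 20 / Doses: single compound dose of 20 µM, 1% DMSO final / Incubation: 16 min enzyme reaction, ambient temperature / Signal: fluorescence, excitation 544 nm and emission 590 nm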
Diaphorase inh: diaphorase inhibitors and chemical oxidizers, primary screen, counter-screen for diaphorase-coupled primary assays, biochemical, uHTS, resorufin fluorescence; diaphorase resazurin-to-resorufin fluorescence, NADH, 16 min; bacterial (C. kluyveri) enzyme, not human; inhibition, % at 20 µM; actives 0.69% (n = 190,000);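 active = primary screen inhibition at 20 µM above a set limit, cut at about 50% in these data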
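System: Bacterial diaphorase enzyme (C. kluyveri) | Incubation: 16-min room-temperature incubation before reading | Benchmarks: No-NADH positive control and DMSO neutral control | Measured by: Resorufin fluorescence 544/590 nm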
G6PDH counter: L. mesenteroides G6PDH inhibitors, counter-screen for G6PDH-coupled screening assays, biochemical, Leuconostoc mesenteroides enzyme | inhibition, % at 5 µM | Purified L. mesenteroides G6PDH, diaphorase/resazurin coupled fluorescence, 45 min | glucose-6-phosphate dehydrogenase [Leuconostoc mesenteroides] | actives 0.12% (n = 200,000)
Hits are given with their value; n = inactive. Rule as the data show it, unless noted: active = inhibition above about 50%; inactive = the rest.

SMILES	WT yeast gro inh	Lmaj promast	Diaphorase act	Diaphorase inh	G6PDH counter
O=C(CNCC1CCCO1)Nc1ccccc1N1CCCCCC1 (centres undefined)	n	n	n	n	n
Cc1ccc(NN2C(=O)C=C(c3ccc(Cl)cc3)C2=O)cc1	n	n	n	n	n
COc1ccc(S(=O)(=O)N2CCSC2c2ccc(N)cc2)cc1 (centres undefined)	n	n	n	n	n
CC(Sc1nnc2ccccn12)C(N)=O (centres undefined)	n	n	n	n	n
OC(CNC1CCCCC1)COCCOc1ccc(Br)cc1 (centres undefined)	n	95	n	n	n
O=C(COc1ccc(Cl)cc1)NCc1nnc(SCC(=O)Nc2ccccc2F)o1	n	n	n	n	n
N#CC(c1ccccc1)(c1ncc(C(F)(F)F)cc1Cl)N1CCOCC1 (centres undefined)	n	n	n	n	n
CCOc1ccc(Br)cc1/C(C)=N\NC1=NCCN1	n	95	n	n	n
CN(CC(=O)Nc1ccc(N2CCOCC2)cc1)CC(=O)Nc1ccc(Cl)cc1[N+](=O)[O-]	n	n	n	n	n
CSc1ccc(CN2CCC(CO)(Cc3ccc(Cl)cc3)CC2)cc1	67	87	n	n	n
O=C(CNCc1ccco1)Nc1ccc(Oc2ccccc2)cc1	n	n	n	n	n
COc1cc(/C=N/NC(=O)C2c3ccccc3Oc3ccccc32)ccc1O	n	n	n	n	n
O=c1c2c([nH]c3ccccc13)C(=C1CCCC1)CC2	n	n	n	n	n
CCOC(=O)C1(Cc2cccc(OC)c2)CCCN(C(=O)CCc2cccnc2)C1 (centres undefined)	n	n	n	n	n
COC(=O)/C=C/CSC1=N/C(=C/c2ccc(-n3cncn3)cc2)C(=O)N1	n	n	n	n	n
OCCC1CN(Cc2nc3ccccc3[nH]2)CCN1C1CCCC1 (centres undefined)	n	n	n	n	n
CC(C)CCNC(=O)C1(c2cccs2)CCOCC1	n	n	n	n	n
O=c1c2cc(NC(=S)N3CCC(N4CCCCC4)CC3)ccc2nc2n1CCCCC2	n	n	n	n	n
Cc1ccc(NC(=O)/C=C/c2ccc3c(c2)OCO3)nc1	n	n	n	n	n
Cc1ccc(C)c(S(=O)(=O)N2CC(=O)N(CCc3ccccc3)C(=O)C2)c1	n	n	n	n	n
O=C(CSc1nnc(-c2ccc(O)cc2)n1Cc1ccco1)N1CCc2ccccc2C1	n	n	n	n	n
COC(=O)c1ccc(COc2ccccc2/C=C(\C#N)C(=O)Nc2c(C)cccc2C)cc1	n	98.3	n	n	n
Cn1c(Oc2ccc3c(c2)OCO3)nc2c1c(=O)n(Cc1ccccc1)c(=O)n2C	98.1	n	n	n	n
O=C(N/N=C/c1ccco1)c1cccc(N2Cc3ccccc3C2)c1	n	n	n	60	n
CN(C)c1ccc(N/C=C/C(=O)C(C)(C)C)cc1	n	53.6	n	n	n
SMILES	WT yeast gro inh	Lmaj promast	Diaphorase act	Diaphorase inh	G6PDH counter
COc1c(C)cc(C(=O)C2CCCN(C(=O)c3cccc(-n4cccn4)c3)C2)cc1C (centres undefined)	n	n	n	n	n
Cc1ccccc1NS(=O)(=O)c1ccc2[nH]c(=O)[nH]c2c1	n	n	n	n	n
COc1ccc(O)c(/C=N/Nc2nc3ccccc3[nH]2)c1	n	88	n	n	n
O=C(COC(=O)c1ccncc1)Nc1cc(Cl)c(Cl)cc1Cl	71	n	n	n	n
CCSc1nnc(NC(=O)c2ccccn2)s1	n	98	n	n	n
Cc1ccc(NC(=O)Cn2c(O)c(N=NC(=O)c3cc4ccccc4cc3O)c3ccccc32)cc1	n	n	n	n	n
CCOC(=O)c1c(NC(=O)CN(C)C2CCN(C)CC2)sc(C(=O)Nc2ccccc2)c1C	n	101	n	n	n
Cc1ccc(S(=O)(=O)Nc2cc(C(=O)NCCN(C)C)ccc2N2CCCCC2)cc1	n	87	n	n	n
O=C(c1ccc(Cl)cc1)N1CCCC(c2ccccc2)=N1	n	n	n	n	n
CCOC(=O)C1CCCN(C(=O)c2cc3ccccc3oc2=O)C1 (centres undefined)	n	n	n	n	n
COc1ccccc1N(C)S(=O)(=O)c1ccc(C(=O)OC(C)C(=O)NCc2ccc3c(c2)OCO3)cc1 (centres undefined)	n	98	n	n	n

Assay outcomes: PubChem BioAssay, several laboratories
